Four compounds from ChEMBL document CHEMBL4808162, “Constraining the Side Chain of C-Terminal Amino Acids in Apelin-13 Greatly Increases Affinity, Modulates Signaling, and Improves the Pharmacokinetic Profile” (J Med Chem, 2021) can be followed below.

Data set [1] is described as follows: Clearance in Sprague-Dawley rat plasma at 3 mg/kg, iv bolus injection measured up to 240 mins by LC-MS/MS analysis. Type of data set: ADME, organism-based. The method in brief:
(§1)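 Male Sprague-Dawley rats (250−300 g, 8−10 weeks), jugular vein catheter placed 24 h before dosing, n = 3. Single i.v. bolus in 0.9% saline at 3 mg/kg. Blood drawn at 5, 10, 30, 60, 120, 240 min into K2-EDTA tubes. Plasma cleaned by acetonitrile precipitation and HLB, then quantified by LC-MS/MS.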

The target in data set [2] is T1, Apelin receptor (Homo sapiens, UniProt P35414).
T1 sequence (P35414 whole entry): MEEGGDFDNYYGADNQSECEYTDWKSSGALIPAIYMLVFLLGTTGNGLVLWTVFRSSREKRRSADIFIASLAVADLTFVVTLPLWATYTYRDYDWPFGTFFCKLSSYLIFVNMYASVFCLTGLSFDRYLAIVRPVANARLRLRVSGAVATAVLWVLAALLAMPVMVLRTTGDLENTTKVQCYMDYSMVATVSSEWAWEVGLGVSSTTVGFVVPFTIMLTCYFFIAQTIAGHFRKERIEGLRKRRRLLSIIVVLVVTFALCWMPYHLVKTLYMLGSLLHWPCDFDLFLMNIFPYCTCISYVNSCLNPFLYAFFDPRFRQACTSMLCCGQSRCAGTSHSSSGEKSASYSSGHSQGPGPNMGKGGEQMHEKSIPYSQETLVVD
Nature of the data set: Agonist activity at human APJ receptor expressed in HEK293 cells co-expressing Rlucll-beta-arrestin2 assessed as induction of beta-arrestin2 recruitment to receptor incubated for 30 mins by BRET assay. It is filed as functional, cell-based. On the technique in general: Arrestin recruitment assays detect the binding of arrestin to an activated receptor.

Data set [3] in a line: Half life in Sprague-Dawley rat plasma at 3 mg/kg, iv bolus injection measured up to 240 mins by LC-MS/MS analysis. It is filed as ADME, organism-based. The method in brief:
as §1

Data set [4] concerns the target T1, Apelin receptor. In words: Agonist activity at human APJ receptor expressed in HEK293T cells co-expressing Galphai1 RlucII assessed as dissociation of Galphai1 from Gbetta/gamma subunit measured using coelenterazine luciferase substrate incubated for 5 mins by BRET assay. Type of data set: functional, cell-based, HEK293.
Data set [5] in a line: Stability in Sprague-Dawley rat plasma assessed as half life measured up to 24 hrs by UPLC-MS analysis. It is filed as ADME, cell-free. The method in brief:
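Peptide (6 μL of 1 mM aqueous solution) incubated with 27 μL male Sprague-Dawley rat plasma at 37 °C. Time points 0, 1, 2, 4, 7, 24 h, or 0–120 min for labile peptides. Reaction quenched with acetonitrile-ethanol containing N,N-dimethylbenzamide internal standard, filtered, then UPLC-MS. t1/2 from one-phase exponential decay; at least three experiments.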

The target of data set [6] is T1, Apelin receptor. In words: Agonist activity at human APJ receptor expressed in HEK293T cells co-expressing PDZ-Rho-Gef-RLucll and rGFP-CAAX assessed as induction of recruitment of Galpha12 to cell membrane using coelenterazine luciferase substrate incubated for 5 mins by BRET assay. It is filed as functional, cell-based, HEK293. (In BRET a luciferase serves as donor, and the signal depends on an acceptor being close.)

The nature of data set [7]: AUCtot in Sprague-Dawley rat plasma at 3 mg/kg, iv bolus injection measured up to 240 mins by LC-MS/MS analysis. Type of data set: ADME, organism-based. Details: route intravenous, dose 3 mg/kg, time <=240. The following applies: in vivo, 4 h. The method in brief: as §1
Data set [8] addresses Angiotensin-converting enzyme 2 (Rattus norvegicus, UniProt Q5EGZ1). Nature of the data set: Stability of the compound assessed as recombinant rat ACE2-mediated degradation measured up to 24 hrs by UPLC-MS analysis. It is filed as ADME. The method in brief:
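Recombinant rat ACE2 at 20 nM final in 100 mM Tris-HCl, 100 mM NaCl, 10 μM ZnCl2, pH 7.4. Peptide at 50 μM final with N,N-dimethylbenzamide internal standard, incubated 1, 2 and 24 h at 37 °C with shaking. Reaction stopped with EDTA; blank used pre-inactivated enzyme. Remaining peptide measured by UPLC-MS in SIM mode, oxidized forms summed; n = 3.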

Data set [9] has as its target T1, Apelin receptor. Nature of the data set: Displacement of [125I] [NIe75,Tyr77]Pyr-apelin-13 from YFP-tagged human APJ receptor expressed in HEK293 cells incubated for 1 hr by gamma counting analysis. It is filed as cell-based. For orientation: Displacement assays read how much labelled ligand stays bound in the presence of the test substance.
In data set [10] the test system is Rattus norvegicus. In words: Effect on mean arterial blood pressure in Sprague-Dawley rat at 65 nmol/kg, iv bolus injection measured after 1 min. Type of data set: functional, organism-based. The method in brief: (§2)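 Male Sprague-Dawley rats (250−300 g) under ketamine/xylazine (87/13 mg/kg i.m.) on a thermostatic pad. Mean arterial pressure recorded through a right carotid catheter. Saline vehicle bolus given, then 5 min later the peptide i.v. at 19.6 nmol/kg (n = 5) or 65 nmol/kg.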

The target in data set [11] is T2, Apelin receptor (Homo sapiens) (UniProt P35414).
T2 sequence (whole entry): T1 sequence (P35414 whole entry)
Nature of the data set: Agonist activity at human APJ receptor expressed in HEK293 cells co-expressing Rlucll-beta-arrestin2 assessed as induction of beta-arrestin2 recruitment to receptor incubated for 30 mins by BRET assay relative to control. Type of data set: functional, cell-based. The method in brief: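 HEK293 cells transiently transfected with PEI, carrying hAPJ-GFP10 and RlucII-β-arrestin2. Cells replated at 50 000/well after 24 h, washed, and placed in HBSS. Ligand given at 10⁻⁵ to 10⁻¹¹ M for 30 min at room temperature. 5 μM coelenterazine 400A added, BRET² ratio GFP10/RlucII read. EC50 from dose-response fit; three experiments, each in triplicate.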

In data set [12] the test system is Rattus norvegicus. In words: Hypotensive effect in Sprague-Dawley rat assessed as drop in mean arterial blood pressure at 19.6 nmol/kg, iv bolus injection measured after 1 min. It is filed as functional. The method in brief: as §2
Data set [13] has as its target T2, Apelin receptor (Homo sapiens). In words: Agonist activity at human APJ receptor expressed in HEK293T cells co-expressing PDZ-Rho-Gef-RLucll and rGFP-CAAX assessed as induction of recruitment of Galpha12 to cell membrane using coelenterazine luciferase substrate incubated for 5 mins by BRET assay relative to control. It is filed as functional, cell-based. The following applies: HEK293, filed as partial agonist. In short, it runs like this: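 HEK293T cells (35 000/well) transiently transfected with PEI 48 h before assay, carrying hAPJ, Gα12, Gβ1, Gγ1 and the ebBRET pair PDZ-RhoGEF-RLucII / rGFP-CAAX. Ligand stimulation for 5 min. Curves fitted as normalized variable-slope dose-response with Hill slope shared; eight experiments, each singly.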

Active and inactive are the calls of the source. Peptide text beside a SMILES is read from it.

Sequence of Angiotensin-converting enzyme 2 (Q5EGZ1 whole entry): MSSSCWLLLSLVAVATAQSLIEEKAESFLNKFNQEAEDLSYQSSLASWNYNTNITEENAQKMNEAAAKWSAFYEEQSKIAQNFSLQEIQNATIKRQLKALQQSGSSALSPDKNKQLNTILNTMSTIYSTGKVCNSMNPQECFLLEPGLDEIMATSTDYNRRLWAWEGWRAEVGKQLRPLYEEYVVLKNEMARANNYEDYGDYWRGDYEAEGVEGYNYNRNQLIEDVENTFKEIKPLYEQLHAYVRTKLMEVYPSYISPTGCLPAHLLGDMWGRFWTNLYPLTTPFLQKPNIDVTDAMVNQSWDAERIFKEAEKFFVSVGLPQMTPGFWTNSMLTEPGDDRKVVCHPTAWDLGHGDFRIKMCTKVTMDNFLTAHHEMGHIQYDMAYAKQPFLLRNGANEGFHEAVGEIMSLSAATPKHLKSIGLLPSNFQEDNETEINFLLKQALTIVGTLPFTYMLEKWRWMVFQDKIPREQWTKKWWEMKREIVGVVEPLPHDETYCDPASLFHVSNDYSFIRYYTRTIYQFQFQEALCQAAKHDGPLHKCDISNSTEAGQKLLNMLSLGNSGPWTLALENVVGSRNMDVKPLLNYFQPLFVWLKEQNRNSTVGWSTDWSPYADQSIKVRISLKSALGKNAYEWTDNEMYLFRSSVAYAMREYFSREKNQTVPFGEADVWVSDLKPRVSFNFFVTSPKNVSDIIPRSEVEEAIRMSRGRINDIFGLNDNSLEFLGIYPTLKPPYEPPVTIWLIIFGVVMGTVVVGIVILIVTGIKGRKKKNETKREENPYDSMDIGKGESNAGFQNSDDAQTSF

Consider `CCCC[C@H](NC(=O)[C@@H]1CCCN1C(=O)CNC(=O)[C@H](CCCCN)NC(=O)[C@H](Cc1cnc[nH]1)NC(=O)[C@H](CO)NC(=O)[C@H](CC(C)C)NC(=O)[C@H](CCCNC(=N)N)NC(=O)[C@@H]1CCCN1C(=O)[C@H](CCCNC(=N)N)NC(=O)[C@@H]1CCC(=O)N1)C(=O)N[C@@H](Cc1cccc2ccccc12)C(=O)NC(Cc1ccccc1)(Cc1ccccc1)C(=O)O` (HELM PEPTIDE1{[Glp].R.P.R.L.S.H.K.G.P.[Nle].[O=C([C@H](Cc1cccc2ccccc12)N[*:1])[*:2]].[O=C(O)C(Cc1ccccc1)(Cc1ccccc1)N[*:1]]}$$$$V2.0), for which, in [1], the clearance was 27 mL/min/kg. Besides, the EC50 at Apelin receptor [2] came to 36 nM; at Apelin receptor [4] it was 3.8 nM; at Apelin receptor [6], 2.8 nM. The half-life in [3] was 26 min; in data set [5] it was 438 min. For the same compound, the AUC in data set [7] amounted to 0.12 mg·min/mL. Further, the Stabilty entry in data set [8] is recorded as “Stable”. The same compound had a Ki at Apelin receptor [9] of 0.08 nM.

For the compound `CCCC[C@H](NC(=O)[C@@H]1CCCN1C(=O)CNC(=O)[C@H](CCCCN)NC(=O)[C@H](Cc1cnc[nH]1)NC(=O)[C@H](CO)NC(=O)[C@H](CC(C)C)NC(=O)[C@H](CCCNC(=N)N)NC(=O)[C@@H]1CCCN1C(=O)[C@H](CCCNC(=N)N)NC(=O)[C@@H]1CCC(=O)N1)C(=O)N1CCC[C@H]1C(=O)N[C@H](Cc1cc(C2CCCC2)c(OCc2ccccc2)c(C2CCCC2)c1)C(=O)O`, the outcome in the data set on Rattus norvegicus [10] was inactive. The EC50 at Apelin receptor [2] came to 367 nM; at Apelin receptor [4], 22 nM; on Apelin receptor [6], 141 nM. The Emax in data set [11] amounted to 53%. At Apelin receptor [9], this compound registered a Ki of 13 nM.

Take `CCCC[C@H](NC(=O)[C@@H]1CCCN1C(=O)CNC(=O)[C@H](CCCCN)NC(=O)[C@H](Cc1cnc[nH]1)NC(=O)[C@H](CO)NC(=O)[C@H](CC(C)C)NC(=O)[C@H](CCCNC(=N)N)NC(=O)[C@@H]1CCCN1C(=O)[C@H](CCCNC(=N)N)NC(=O)[C@@H]1CCC(=O)N1)C(=O)N[C@H]1Cc2c([nH]c3ccccc23)CN([C@@H](Cc2ccccc2)C(=O)O)C1=O`: the clearance in data set [1] was 23 mL/min/kg. For the same compound, the results for the EC50 at Apelin receptor [2] (hek293), on Apelin receptor [4] (hek293) and at Apelin receptor [6] (hek293) were 25 nM, 2.5 nM and 11 nM, respectively. The half-life was 20 min in [3] and 348 min in [5]. Further, the AUC in data set [7] was 0.13 mg·min/mL. For the same compound, the Stabilty result in data set [8] was “Stable”. The Ki at Apelin receptor [9] (hek293) is 0.08 nM.

`CCCC[C@H](NC(=O)[C@@H]1CCCN1C(=O)CNC(=O)[C@H](CCCCN)NC(=O)[C@H](Cc1cnc[nH]1)NC(=O)[C@H](CO)NC(=O)[C@H](CC(C)C)NC(=O)[C@H](CCCNC(=N)N)NC(=O)[C@@H]1CCCN1C(=O)[C@H](CCCNC(=N)N)NC(=O)[C@@H]1CCC(=O)N1)C(=O)N1CCC[C@H]1C(=O)N[C@](C)(Cc1ccc(OCc2ccccc2)cc1)C(=O)O`: the Activity in the data set on Rattus norvegicus [12] is 30 mmHg. Moreover, the EC50 on Apelin receptor [2] amounted to 30 nM; at Apelin receptor [4], 2.7 nM; on Apelin receptor [6], 4.4 nM. Besides, the half-life in [5] is 54 min. For the same compound, the maximal response (Emax) in data set [13] was 46%.

By clearance is commonly meant the volume of plasma or blood freed of the substance per unit of time. Broadly, the EC50 is the concentration needed to bring the measured effect to its halfway point. As usually defined, the half-life is the time needed for the level to fall by half in the phase considered. What is called AUC is the area under the concentration-time curve, a measure of exposure. One may read the Ki as the equilibrium dissociation constant of an inhibitor or competing ligand from its target. A higher Ki goes with a looser hold on the target. As a reminder, the Emax is the maximal effect, on the per cent scale that the assay sets.
